Data published in paper PMC2692659 (Cellular signalling, 2009).
Where a SMILES comes first, the peptide text is derived from it.

Tests used:
Arf GAP2 [1] = target: T1, Arf GAP2 (Homo sapiens, UniProt Q8N6H7); assay: Cargo peptide titration in coatomer-dependent GAP assay; assay type: biochemical; conditions: for effect of peptide on Arf GAP2 activity: LUVs PI4P 0.03 μm, 3 min 30 °C
In short: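 Arf GAP2 [1–521]-His6 (E. coli, refolded from inclusion bodies) at 11.4 nM, with 124 nM rat-liver coatomer. Substrate was 0.6 μM [α32P]GTP•myrArf1 on PI4P LUVs extruded through 0.03 μm pores. p23, p24 or p25 cytoplasmic-tail peptides (p25 also palmitoyl- or WRM-extended) were titrated in. Reactions ran 3 min at 30 °C. Palmitoyl-peptide data were fit to one-site binding with offset; duplicate experiments.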

Arf GAP2 [2] = target: T1, Arf GAP2; assay: Saturation kinetics, tryptophan fluorescence based assay; assay type: biochemical; conditions: 25 μM peptide, 124 nM coatomer, LUVs 0.03 μm
In short: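 myrArf1•GTP was titrated into reactions with 114 nM Arf GAP2 [1–521]-His6, 124 nM coatomer and PI4P LUVs (0.03 μm pores), with or without 25 μM p25 peptide. GTP→GDP conversion was followed by tryptophan fluorescence. Readings were corrected for time-dependent fluorescence change of Arf GAP2 ± coatomer. Initial rates were fit to Michaelis-Menten and Hill equations; kcat came from Vmax.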

ASAP1 = assay: Effect of coatomer and p25 on ASAP1 GAP activity; assay type: biochemical; conditions: 1 nM ASAP1, 3 min 30°C
In short: (§1)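 GAP enzyme was Arf GAP2 [1–521]-His6 or His10-[325–724]ASAP1. Mixtures held 0.6 μM [α32P]GTP•Arf1 on PI4P LUVs extruded through 0.03 μm pores, with or without 124 nM coatomer and 25 μM p25 peptide. Fraction of GTP hydrolysed in 3 min at 30 °C was measured.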

Arf GAP2 [3] = target: T1, Arf GAP2; assay: Coatomer titration in Arf GAP2 GAP assay; assay type: biochemical
In short: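 Coatomer was titrated into reactions with 11.4 nM Arf GAP2 [1–521]-His6, 0.6 μM [α32P]GTP•myrArf1 and 25 μM p25 peptide. LUVs contained PI4P and were extruded through 1.0 or 0.03 μm pores. Reactions ran 3 min at 30 °C. Read-out was hydrolysis of Arf1-bound GTP.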

Arf GAP2 [4] = target: T1, Arf GAP2; assay: Saturation kinetics following [α^32P]GTP hydrolysis; assay type: biochemical; conditions: 25 μM peptide, 124 nM coatomer, LUVs 0.03 μm
In short: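 Saturation kinetics used [α32P]GTP•Arf1, titrated into reactions with 10 nM Arf GAP2 [1–521]-His6 and 124 nM coatomer, with or without 25 μM p25 peptide. LUVs contained PI4P and were extruded through 0.03 μm pores. Reactions stopped after 3 min at 30 °C. Data were fit to Michaelis-Menten and Hill equations, with kcat calculated from Vmax; three experiments.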

Arf GAP2 [5] = assay: Effect of p25 on Arf GAP2 with and without coatomer; assay type: biochemical; conditions: 3 min 30°C
In short: as §1

Arf GAP1 = assay: Effect of p25 on Arf GAP1 with and without coatomer; assay type: biochemical; conditions: 25 μM p25, 28 nM Arf GAP1, 124 nM coatomer, 3 min 30°C
Arf GAP2 [6] = target: T1, Arf GAP2; assay: Time dependence; assay type: biochemical
[7] = system: [α^32P]GTP•Arf1 (myrArf1); assay: GAP assay: Arf GAP titration, hydrolysis of [α^32P]GTP bound to myrArf1; assay type: biochemical, Human; conditions: for C50 (amount of Arf GAP needed for 50% of maximum observed hydrolysis) / Maximum GTP Hydrolysis: 0.6 μM [α^32P]GTP•Arf1, 3 min, 30 °C, mean ± SD, three experiments
coatomer = conditions: ref [18]; cited from earlier work
Arf GAP2 [8] = target: T1, Arf GAP2; conditions: tryptophan fluorescence assay; ref [33]; cited from earlier work
Protein binding to LUVs = conditions: 1 μM Arf GAP2; 5 min, 30°C; Coomassie Blue; not shown
In short: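 Sucrose-loaded LUVs (1 mM total lipid), extruded through 0.03 or 1 μm pores, were incubated with purified Arf GAP2 (1 μM) for 5 min at 30 °C. Vesicles were pelleted at 100,000 × g for 15 min at 4 °C. Bound protein was resolved by SDS-PAGE and stained with Coomassie Blue.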

Arf GAP2 [9] = target: T1, Arf GAP2; assay type: biochemical; conditions: for effect of phosphoinositide on Arf GAP2 activity: without coatomer
[10] = 11.4 nM Arf GAP2, 124 nM coatomer
[11] = LUVs 2.5% PI4P, 0.03 μm pores, 124 nM coatomer and 25 μM p25 where indicated
[12] = LUVs 2.5% PI4P, 1.0 μm pores, 124 nM coatomer and 25 μM p25 where indicated
[13] = LUVs 2.5% PIP2, 0.03 μm pores, 124 nM coatomer where indicated
[14] = LUVs 2.5% PIP2, 1.0 μm pores, 124 nM coatomer where indicated

T1 sequence (Q8N6H7 whole entry): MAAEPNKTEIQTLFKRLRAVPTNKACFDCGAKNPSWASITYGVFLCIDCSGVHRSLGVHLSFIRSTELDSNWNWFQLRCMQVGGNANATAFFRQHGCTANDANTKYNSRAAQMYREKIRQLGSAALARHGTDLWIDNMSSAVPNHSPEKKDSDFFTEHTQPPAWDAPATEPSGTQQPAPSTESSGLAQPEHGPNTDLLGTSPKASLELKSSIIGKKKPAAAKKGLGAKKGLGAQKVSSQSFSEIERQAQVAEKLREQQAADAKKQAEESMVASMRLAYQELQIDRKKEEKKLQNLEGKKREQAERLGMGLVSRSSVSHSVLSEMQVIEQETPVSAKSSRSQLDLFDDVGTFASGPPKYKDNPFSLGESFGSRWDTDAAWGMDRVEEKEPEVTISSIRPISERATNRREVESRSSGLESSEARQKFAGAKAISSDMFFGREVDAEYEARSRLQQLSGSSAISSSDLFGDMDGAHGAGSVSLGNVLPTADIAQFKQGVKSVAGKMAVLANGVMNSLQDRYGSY

With `CSCC[C@H](NC(=O)[C@H](CCCNC(=N)N)NC(=O)[C@@H](N)Cc1c[nH]c2ccccc12)C(=O)N[C@@H](CCCNC(=N)N)C(=O)N[C@@H](Cc1c[nH]cn1)C(=O)N[C@@H](CC(C)C)C(=O)N[C@@H](CCCCN)C(=O)N[C@@H](CO)C(=O)N[C@@H](Cc1ccccc1)C(=O)N[C@@H](Cc1ccccc1)C(=O)N[C@@H](CCC(=O)O)C(=O)N[C@@H](C)C(=O)N[C@@H](CCCCN)C(=O)N[C@@H](CCCCN)C(=O)N[C@@H](CC(C)C)C(=O)N[C@H](C(=O)O)C(C)C` (H-WRMRHLKSFFEAKKLV-OH) the “effect of peptide on Arf GAP2 activity” value (Arf GAP2 [1]; [10]) was “stimulated activity”.

For `CC[C@H](C)[C@H](NC(=O)[C@H](CC(C)C)NC(=O)[C@H](CCCCN)NC(=O)[C@H](CCCCN)NC(=O)[C@H](C)NC(=O)[C@H](CCCCN)NC(=O)[C@H](Cc1ccccc1)NC(=O)[C@H](Cc1ccccc1)NC(=O)[C@H](CCCNC(=N)N)NC(=O)[C@H](CCCNC(=N)N)NC(=O)[C@H](CC(C)C)NC(=O)[C@@H](N)Cc1ccc(O)cc1)C(=O)N[C@@H](CCC(=O)O)C(=O)O` [p23] (H-YLRRFFKAKKLIE-OH; N-terminus and C-terminus assumed), the “effect of peptide on Arf GAP2 activity” value (Arf GAP2 [1]; [10]) was “stimulated GAP activity”.

For `CC(C)C[C@H](NC(=O)[C@H](Cc1c[nH]cn1)NC(=O)[C@@H](N)CCCNC(=N)N)C(=O)N[C@@H](CCCCN)C(=O)N[C@@H](CO)C(=O)N[C@@H](Cc1ccccc1)C(=O)N[C@@H](Cc1ccccc1)C(=O)N[C@@H](CCC(=O)O)C(=O)N[C@@H](C)C(=O)N[C@@H](CCCCN)C(=O)N[C@@H](CCCCN)C(=O)N[C@@H](CC(C)C)C(=O)N[C@H](C(=O)O)C(C)C` [p25] (H-RHLKSFFEAKKLV-OH; N-terminus and C-terminus assumed), the EC50 (Arf GAP2 [1]) was 500 ± 200 nM, the “effect of peptide on Arf GAP2 activity” value (Arf GAP2 [1]; [10]) was “stimulated GAP activity” and the “peptide concentration above which the effect decreased” value (Arf GAP2 [1]; concentrations greater than, 11.4 nM Arf GAP2, 124 nM coatomer) was 25 to 50 µM. For the same molecule, the “effect of p25 on kcat” value (Arf GAP2 [2]) was “increased the kcat of the reaction”, the “effect of p25 on ASAP1 with coatomer” value (ASAP1; 25 μM p25, 124 nM coatomer) was “coatomer-dependent inhibition was increased by p25” and the “effect of p25 on ASAP1 without coatomer” value (ASAP1; 25 μM p25, no coatomer) was “no effect in the absence of coatomer”. For the same molecule, the “effect of p25 on coatomer dependence of Arf GAP2 activity” value (Arf GAP2 [3]; 25 μM p25, 11.4 nM Arf GAP2, 0.03 and 1.0 μm LUVs) was “increased the extent of hydrolysis”, the “coatomer concentration at peak activity, with p25” value (Arf GAP2 [3]; 25 μM p25 peptide, smaller LUVs, 11.4 nM Arf GAP2, 3 min, 30 °C) was 100 nM and the “coatomer concentration below which p25 effect was greatest” value (Arf GAP2 [3]; smaller LUVs, 25 μM p25, 11.4 nM Arf GAP2) was “less than 250 nM”. For the same molecule, the “effect of p25 on kcat” value (Arf GAP2 [4]) was “increased the kcat of the reaction”, the “effect of p25 on Arf GAP2 with coatomer” value (Arf GAP2 [5]; 25 μM p25, 11.4 nM Arf GAP2, 124 nM coatomer) was “increased the activity in the samples containing both Arf GAP2 and coatomer” and the “Arf GAP2 activity without coatomer” value (Arf GAP2 [5]; 25 μM p25, 11.4 nM Arf GAP2, no coatomer) was “No activity was detected in the absence of coatomer”. For the same molecule, the “effect of p25 on Arf GAP2 without coatomer” value (Arf GAP2 [5]; 25 μM p25, 3.4 μM Arf GAP2, no coatomer) was “had no effect”, the “effect of p25 on Arf GAP1” value (Arf GAP1) was “stimulated by p25 when coatomer was present” and the “effect of p25 on time dependence of hydrolysis” value (Arf GAP2 [6]; 25 μM p25 with coatomer) was “accelerated hydrolysis”.

For “Arf GAP2: [1–521] Arf GAP2 His6 expressed in E. coli and purified from inclusion bodies”, the “extent of hydrolysis at highest Arf GAP2 concentration” value ([7]; 3.4 μM Arf GAP2, no coatomer, footnote 1) was 25% – 40, the “C50 (amount of Arf GAP needed for 50% of maximum observed hydrolysis)” value [7, 11] was > 500 nM and the “Maximum GTP Hydrolysis” value [7, 11] was 15 ± 1%. For the same molecule, the “C50 (amount of Arf GAP needed for 50% of maximum observed hydrolysis)” value [7, 12] was > 500 nM, the “Maximum GTP Hydrolysis” value [7, 12] was 6.2 ± 1.2% and the “C50 (amount of Arf GAP needed for 50% of maximum observed hydrolysis)” value [7, 13] was > 500 nM. For the same molecule, the “Maximum GTP Hydrolysis” value [7, 13] was 37 ± 5.2%, the “C50 (amount of Arf GAP needed for 50% of maximum observed hydrolysis)” value [7, 14] was > 500 nM and the “Maximum GTP Hydrolysis” value [7, 14] was 25 ± 2.0%. The “GAP activity compared to purified Arf GAP1” value ([7]; no coatomer) was “little activity compared to purified Arf GAP1”, the “binding to coatomer relative to Arf GAP1” value (coatomer) was “bind coatomer more tightly than does Arf GAP1” and the “effect of coatomer and curvature on Arf GAP2” value (Arf GAP2 [8]) was “stimulated by coatomer but was not affected by curvature”. For the same molecule, the “effect of vesicle size on Arf GAP2 binding to LUVs” value (Protein binding to LUVs) was “did not detect an effect of vesicle size”, the “first order rate constant, effect of vesicle size” value (Arf GAP2 [6]; 3.4 μM Arf GAP2, 0.6 μM myrArf1•GTP, no coatomer) was “three-fold greater on the smaller vesicles than on the larger vesicles” and the “rate constant relative to kcat of Arf GAP1” value (Arf GAP2 [6]; 3.4 μM Arf GAP2, no coatomer, kcat of Arf GAP1 from ref 22) was “less than 1/100”.

For “phosphatidylinositol 4,5-bisphosphate [PIP2]”, the “effect of phosphoinositide on Arf GAP2 activity” value (Arf GAP2 [9]) was “affected the extent of hydrolysis but not the C50”.

For phosphatidylinositol 4-phosphate [PI4P], the “reduction of C50 by PI4P” value (Arf GAP2 [9]; 124 nM coatomer present) was 2 fold and the “effect of phosphoinositide on Arf GAP2 activity” value (Arf GAP2 [9]) was “had no effect by itself”.

B1: Arf GAP3: Arf GAP that functions with the coat protein coatomer (protein, UniProt Q9NP61 1-516, looked up)
ADP-ribosylation factor …: MGDPSKQDILTIFKRLRSVPTNKVCFDCGAKNPSWASITYGVFLCIDCSGSHRSLGVHLSFIRSTELDSNWSWFQLRCMQVGGNASASSFFHQHGCSTNDTNAKYNSRAAQLYREKIKSLASQATRKHGTDLWLDSCVVPPLSPPPKEEDFFASHVSPEVSDTAWASAIAEPSSLTSRPVETTLENNEGGQEQGPSVEGLNVPTKATLEVSSIIKKKPNQAKKGLGAKKGSLGAQKLANTCFNEIEKQAQAADKMKEQEDLAKVVSKEESIVSSLRLAYKDLEIQMKKDEKMNISGKKNVDSDRLGMGFGNCRSVISHSVTSDMQTIEQESPIMAKPRKKYNDDSDDSYFTSSSSYFDEPVELRSSSFSSWDDSSDSYWKKETSKDTETVLKTTGYSDRPTARRKPDYEPVENTDEAQKKFGNVKAISSDMYFGRQSQADYETRARLERLSASSSISSADLFEEPRKQPAGNYSLSSVLPNAPDMAQFKQGVRSVAGKLSVFANGVVTSIQDRYGS
In the case of B1, the “binding to coatomer relative to Arf GAP1” value (coatomer) is listed as “bind coatomer more tightly than does Arf GAP1”.
